Assay results: ChEMBL document CHEMBL1629657, “In vitro antimicrobial activity of a new cephalosporin, ceftaroline, and determination of quality control ranges for MIC testing” (2009)

Key:
Format in all cases: functional
Pseudomonas aeruginosa [1] = test: Antimicrobial activity against multidrug resistant Pseudomonas aeruginosa by broth microdilution method
In short: (§1)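 Isolates of the stated resistance phenotype were tested by CLSI broth microdilution in unsupplemented cation-adjusted Mueller-Hinton broth. Ceftaroline was compared with ceftriaxone, levofloxacin and imipenem. Activity was expressed as MICs (MIC90 in μg/ml).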

[2] = tested on: Stenotrophomonas maltophilia; test: Antimicrobial activity against Stenotrophomonas maltophilia by broth microdilution method
In short: (§2)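 Clinical isolates were tested by CLSI broth microdilution in unsupplemented cation-adjusted Mueller-Hinton broth. The read-out was the MIC, reported as MIC90 (μg/ml) per species or phenotypic group. Ceftriaxone, levofloxacin and imipenem were run in parallel as comparators.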

Streptococcus pneumoniae [3] = test: Antimicrobial activity against penicillin-susceptible Streptococcus pneumoniae by broth microdilution method
In short: (§3)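 Streptococcal isolates were tested by CLSI broth microdilution in cation-adjusted Mueller-Hinton broth supplemented with 3% lysed horse blood. The read-out was the MIC, with MIC90 (μg/ml) reported per group. Ceftriaxone, levofloxacin and imipenem served as comparators.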

Streptococcus pneumoniae [4] = test: Antimicrobial activity against penicillin-resistant Streptococcus pneumoniae by broth microdilution method
In short: (§4)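 CLSI broth microdilution in cation-adjusted Mueller-Hinton broth with 3% lysed horse blood, against streptococcal clinical isolates of the stated phenotype. Ceftaroline was compared with ceftriaxone, levofloxacin and imipenem. Activity was expressed as MICs (MIC90 in μg/ml).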

Providencia stuartii = test: Antimicrobial activity against Proteus stuartii by broth microdilution method; in short: as §2
Escherichia coli [5] = test: Antimicrobial activity against ESBL-negative Escherichia coli by broth microdilution method; in short: as §2
Providencia rettgeri = test: Antimicrobial activity against Proteus rettgeri by broth microdilution method; in short: as §2
Streptococcus pyogenes [6] = test: Antimicrobial activity against macrolide-susceptible Streptococcus pyogenes by broth microdilution method; in short: as §4
Staphylococcus [7] = test: Antimicrobial activity against methicillin-resistant coagulase-negative Staphylococcus by broth microdilution method; in short: as §1
[8] = fT>MIC Enterobacteriaceae infected mouse model for 1-log kill
Enterococcus faecalis [9] = test: Antimicrobial activity against Enterococcus faecalis by broth microdilution method; in short: as §2
Moraxella catarrhalis = test: Antimicrobial activity against Moraxella catarrhalis by broth microdilution method; in short: as §2
Proteus mirabilis = test: Antimicrobial activity against Proteus mirabilis by broth microdilution method; in short: as §2
Klebsiella pneumoniae [10] = test: Antimicrobial activity against ESBL-negative Klebsiella pneumoniae by broth microdilution method; in short: as §2
Streptococcus pyogenes [11] = test: Antimicrobial activity against macrolide-resistant Streptococcus pyogenes by broth microdilution method; in short: as §4
Shigella sp. = test: Antimicrobial activity against Shigella spp. by broth microdilution method; in short: as §2
Streptococcus pneumoniae [12] = test: Antimicrobial activity against penicillin-intermediate Streptococcus pneumoniae by broth microdilution method; in short: as §4
[13] = fT>MIC Streptococcus pneumoniae infected mouse model for 1-log kill
[14] = fT>MIC Staphylococcus aureus infected mouse model for 1-log kill
Haemophilus influenzae [15] = test: Antimicrobial activity against beta-lactamase-positive Haemophilus influenzae by broth microdilution method
In short: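 H. influenzae isolates were tested by CLSI broth microdilution using Haemophilus test medium. The MIC was read and MIC90 (μg/ml) reported for the group. Ceftriaxone, levofloxacin and imipenem served as comparators.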

Burkholderia cepacia = test: Antimicrobial activity against Burkholderia cepacia by broth microdilution method; in short: as §2
Streptococcus pneumoniae [16] = test: Antimicrobial activity against levofloxacin-resistant Streptococcus pneumoniae by broth microdilution method; in short: as §4
Morganella morganii = test: Antimicrobial activity against Morganella morganii by broth microdilution method; in short: as §2
Staphylococcus aureus [17] = test: Antimicrobial activity against vancomycin-resistant Staphylococcus aureus by broth microdilution method; in short: as §1
Corynebacterium jeikeium = test: Antimicrobial activity against Corynebacterium jeikeium by broth microdilution method; in short: as §2
Streptococcus viridans = test: Antimicrobial activity against Streptococcus viridans group clinical isolate by broth microdilution method; in short: as §3
Staphylococcus aureus [18] = test: Antimicrobial activity against vancomycin-intermediate Staphylococcus aureus by broth microdilution method; in short: as §2
Escherichia coli [19] = test: Antimicrobial activity against ESBL-positive Escherichia coli by broth microdilution method; in short: as §2
Haemophilus influenzae [20] = test: Antimicrobial activity against beta-lactamase-negative ampicillin resistant Haemophilus influenzae by broth microdilution method
In short: (§5)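 CLSI broth microdilution in Haemophilus test medium (cation-adjusted Mueller-Hinton base) against clinical H. influenzae isolates of the stated phenotype. Ceftaroline was compared with ceftriaxone, levofloxacin and imipenem. Activity was expressed as MICs (MIC90 in μg/ml).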

Staphylococcus aureus [21] = test: Antimicrobial activity against methicillin-susceptible Staphylococcus aureus by broth microdilution method; in short: as §2
Enterococcus faecium [22] = test: Antimicrobial activity against vancomycin-susceptible Enterococcus faecium by broth microdilution method; in short: as §2
Haemophilus influenzae [23] = test: Antimicrobial activity against beta-lactamase-negative Haemophilus influenzae by broth microdilution method; in short: as §5
Klebsiella pneumoniae [24] = test: Antimicrobial activity against ESBL-positive Klebsiella pneumoniae by broth microdilution method; in short: as §2
Staphylococcus [25] = test: Antimicrobial activity against methicillin-susceptible coagulase-negative Staphylococcus by broth microdilution method; in short: as §2
Enterococcus faecium [26] = test: Antimicrobial activity against Enterococcus faecium by broth microdilution method; in short: as §2
Klebsiella aerogenes = test: Antimicrobial activity against ESBL-negative Enterobacter aerogenes by broth microdilution method; in short: as §2
Listeria monocytogenes = test: Antimicrobial activity against Listeria monocytogenes by broth microdilution method; in short: as §2
Salmonella sp. = test: Antimicrobial activity against Salmonella spp. by broth microdilution method; in short: as §2
Staphylococcus aureus [27] = test: Antimicrobial activity against methicillin-resistant Staphylococcus aureus by broth microdilution method; in short: as §1
Enterococcus faecalis [28] = test: Antimicrobial activity against vancomycin-susceptible Enterococcus faecalis by broth microdilution method; in short: as §2
Enterobacter cloacae = test: Antimicrobial activity against ESBL-negative Enterobacter cloacae by broth microdilution method; in short: as §2
Pseudomonas aeruginosa [29] = test: Antimicrobial activity against Pseudomonas aeruginosa by broth microdilution method; in short: as §2
Streptococcus agalactiae = test: Antimicrobial activity against Streptococcus agalactiae by broth microdilution method; in short: as §3
Proteus vulgaris = test: Antimicrobial activity against Proteus vulgaris by broth microdilution method; in short: as §2
Serratia marcescens = test: Antimicrobial activity against Serratia marcescens by broth microdilution method; in short: as §2

CCO/N=C(\C(=O)N[C@@H]1C(=O)N2C(C(=O)[O-])=C(Sc3nc(-c4cc[n+](C)cc4)cs3)CS[C@H]12)c1nsc(NP(=O)(O)O)n1 [CEFTAROLINE FOSAMIL]
2 µg/mL: MIC50 (Enterococcus faecalis [9])
32 µg/mL: MIC50 (Klebsiella pneumoniae [24]) | MIC50 (Enterococcus faecium [26])
0.06 µg/mL: MIC50 (Escherichia coli [5]) | MIC50 (Proteus mirabilis) | MIC50 (Klebsiella pneumoniae [10]) | MIC90 (Streptococcus pneumoniae [12]) | MIC90 (Haemophilus influenzae [15]) | MIC50 (Staphylococcus [25])
0.5 µg/mL: MIC90 (Streptococcus pneumoniae [4]) | MIC90 (Staphylococcus [7]) | MIC (Staphylococcus aureus [17]) | MIC (Staphylococcus aureus [27]) | MIC50 (Staphylococcus aureus [27]) | MIC90 (Enterobacter cloacae) | MIC (Serratia marcescens) | MIC50 (Serratia marcescens)
0.03 µg/mL: MIC50 (Shigella sp.) | MIC50 (Streptococcus pneumoniae [12]) | MIC50 (Streptococcus pneumoniae [16])
0.12 µg/mL: MIC50 (Moraxella catarrhalis) | MIC90 (Shigella sp.) | MIC90 (Streptococcus viridans) | MIC50 (Haemophilus influenzae [20]) | MIC50 (Klebsiella aerogenes) | MIC50 (Salmonella sp.) | MIC50 (Enterobacter cloacae)
0.25 µg/mL: MIC50 (Streptococcus pneumoniae [4]) | MIC50 (Staphylococcus [7]) | MIC90 (Moraxella catarrhalis) | MIC90 (Klebsiella pneumoniae [10]) | MIC90 (Streptococcus pneumoniae [16]) | MIC90 (Haemophilus influenzae [20]) | MIC (Staphylococcus aureus [21]) | MIC50 (Staphylococcus aureus [21]) | MIC90 (Staphylococcus aureus [21]) | MIC90 (Staphylococcus [25])
0.015 µg/mL: MIC (Streptococcus pneumoniae [3]) | MIC50 (Streptococcus pneumoniae [3]) | MIC90 (Streptococcus pneumoniae [3]) | MIC (Streptococcus pyogenes [6]) | MIC50 (Streptococcus pyogenes [6]) | MIC90 (Streptococcus pyogenes [6]) | MIC (Streptococcus pyogenes [11]) | MIC50 (Streptococcus pyogenes [11]) | MIC90 (Streptococcus pyogenes [11]) | MIC (Haemophilus influenzae [15]) | MIC50 (Haemophilus influenzae [15]) | MIC (Streptococcus viridans) | MIC50 (Streptococcus viridans) | MIC (Haemophilus influenzae [23]) | MIC50 (Haemophilus influenzae [23]) | MIC90 (Haemophilus influenzae [23]) | MIC (Streptococcus agalactiae) | MIC50 (Streptococcus agalactiae) | MIC90 (Streptococcus agalactiae)
33%: fT>MIC [14]
41%: fT>MIC [8]
1 µg/mL: MIC50 (Providencia stuartii) | MIC90 (Escherichia coli [5]) | MIC50 (Providencia rettgeri) | MIC50 (Staphylococcus aureus [18]) | MIC90 (Staphylococcus aureus [18]) | MIC50 (Enterococcus faecium [22]) | MIC90 (Staphylococcus aureus [27]) | MIC (Enterococcus faecalis [28]) | MIC50 (Enterococcus faecalis [28])
8 µg/mL: MIC90 (Serratia marcescens)
43%: fT>MIC [13]
> 32 µg/mL: MIC50 [2] | MIC90 [2] | MIC50 (Burkholderia cepacia) | MIC90 (Burkholderia cepacia) | MIC50 (Morganella morganii) | MIC90 (Morganella morganii) | MIC50 (Corynebacterium jeikeium) | MIC90 (Corynebacterium jeikeium) | MIC50 (Escherichia coli [19]) | MIC90 (Escherichia coli [19]) | MIC90 (Klebsiella pneumoniae [24]) | MIC90 (Enterococcus faecium [26]) | MIC90 (Klebsiella aerogenes) | MIC90 (Salmonella sp.) | MIC90 (Pseudomonas aeruginosa [29]) | MIC90 (Proteus vulgaris)
4 µg/mL: MIC90 (Providencia stuartii) | MIC90 (Providencia rettgeri) | MIC90 (Enterococcus faecalis [9]) | MIC90 (Proteus mirabilis) | MIC50 (Listeria monocytogenes) | MIC90 (Listeria monocytogenes) | MIC90 (Enterococcus faecalis [28])
16 µg/mL: MIC50 (Pseudomonas aeruginosa [1]) | MIC90 (Enterococcus faecium [22]) | MIC50 (Pseudomonas aeruginosa [29]) | MIC50 (Proteus vulgaris)
